Key:
[1] = molecular target: T1, Protein farnesyltransferase (Homo sapiens, UniProt P49354+P49356); assay: In vitro inhibition of Farnesyltransferase; assay type: protein-complex assay
Method in brief: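 Partially purified FTase from human Burkitt lymphoma (Daudi) cells, incubated with [³H]FPP and recombinant H-Ras-CVLS for 30 min at 37 °C.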

[2] = molecular target: Geranylgeranyl transferase type I (Homo sapiens, UniProt P49354+P53609); assay: In vitro inhibition of Geranylgeranyl transferase type I; assay type: protein-complex assay
Method in brief: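 Partially purified GGTase I from human Burkitt lymphoma (Daudi) cells, incubated for 30 min at 37 °C.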

[3] = molecular target: T1, Protein farnesyltransferase; assay: Inhibition of human Burkitt lymphoma (Daudi) cell farnesyltransferase; conditions: target entry is the homologue from another species

Compound | IC50 [1] [µM] | IC50 [2] [µM] | IC50 [3] [µM]
Cc1cccc(-c2ccc(NC[C@@H](N)CS)cc2)c1 | 0.71 | > 100 | –
CC[C@H](C)[C@H](NC(=O)[C@@H](NC(=O)[C@@H](N)CS)C(C)C)C(=O)N[C@@H](CCSC)C(=O)O | 0.2 | – | –
N[C@@H](CS)CNc1ccc(-c2ccccc2)cc1 | 1.07 | > 100 | –
N[C@@H](CS)C(=O)Nc1ccc(-c2cccc(C(=O)O)c2)cc1 | 13.5 | 100 | –
N[C@@H](CS)CNc1ccc(-c2ccccc2C(=O)O)cc1 | – | 140 | 0.543
N[C@@H](CS)C(=O)NCc1cccc(-c2cccc(C(=O)O)c2)c1 | 100 | > 100 | –
COC(=O)c1cccc(-c2ccc(NC[C@@H](N)CS)cc2)c1 | 0.917 | > 100 | –
N[C@@H](CS)CNc1ccc(-c2ccc(C(=O)O)cc2)cc1 | – | > 100 | –
CSCC[C@H](NC(=O)c1ccc(NC(=O)[C@@H](N)CS)cc1)C(=O)O | 0.15 | – | –
N[C@@H](CS)CNc1ccc(-c2cccc(C(=O)O)c2)cc1 | 0.114 | 100 | –
N[C@@H](CS)CNCc1cccc(-c2cccc(C(=O)O)c2)c1 | 11 | 35 | –
COc1cc(NC[C@@H](N)CS)ccc1-c1cccc(C(=O)O)c1 | 0.04 | 43.6 | –

From ChEMBL document CHEMBL1129288, “Design and synthesis of non-peptide Ras CAAX mimetics as potent farnesyltransferase inhibitors” (J Med Chem, 1996)
